Compounds with a hit are over-represented: about 1.9% of the library has one in this group of screens.
IMP-1 inh: inhibitors of Pseudomonas aeruginosa IMP-1 metallo-beta-lactamase | purified IMP-1, nitrocefin hydrolysis, epi-absorbance fluorescence | inhibition, % at 5.6 µM | 290,000 tested, 0.45% active;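 active = inhibition above the mean plus 3 SD of all compounds in the same screening run, cut at about 4.5% in these data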;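 also: 0% = IMP-1 with DMSO and 100% = DMSO wells lacking enzyme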
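System: purified IMP-1; amount: IMP-1 0.2 nM before substrate addition; compound: single dose, 5.6 µM; times: 25 °C, 15 min preincubation, 25 min reaction; signal: Epi-absorbance via hydrolysed-nitrocefin quenching of white-plate fluorescence, 480/530 nm, EDTA stop; benchmarks: DMSO with and without IMP-1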
pCIP destab: p/CIP protein destabilization; Q05BA5; F442A p/CIP-EGFP cells, EGFP fluorescence, 16 h; decrease of EGFP signal, % at 10 µM; 290,000 tested, 0.01% active;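 active = EGFP signal decrease of at least 30% at 10 µM or well 3 SD below plate mean, unless failing retest; inactive = the rest, including hits failing retest or dose response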
UBC9 SUMO inh: blocks human SUMOylation mediated by UBC9; AID 2006; inhibition, % at 35 µM; 290,000 tested, 0.36% active; P63279; HTRF SUMOylation assay, SAE1/SAE2 + UBC9, in vitro; in the data active = inhibition above about 50%, passing the limit was not always enough
Target sequence (P63279 whole entry, looked up): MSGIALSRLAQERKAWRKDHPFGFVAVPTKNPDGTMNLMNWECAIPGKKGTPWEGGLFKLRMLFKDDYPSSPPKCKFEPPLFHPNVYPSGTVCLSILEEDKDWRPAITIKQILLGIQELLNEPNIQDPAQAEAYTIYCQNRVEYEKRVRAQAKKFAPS
VIM-2 inhibitor: blocks Pseudomonas aeruginosa VIM-2 metallo-beta-lactamase; inhibition, % at 5.6 µM; purified VIM-2, nitrocefin hydrolysis, epi-absorbance fluorescence; 290,000 tested, 0.89% active;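 active = inhibition above the mean of all tested compounds plus 3 SD, cutoff set per screening run, cut at about 7.5% in these data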;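 also: red hydrolysis product quenches plate fluorescence so inhibitors raise well fluorescence; 0% = enzyme with DMSO and 100% = DMSO without enzyme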
T cell HTS: modulates CD8 T cell binding to vesicles | 2C CD8+ T cell-vesicle binding, flow cytometry; stronger effect = lower value | 330,000 tested, 0.068% active | response (vesicle binding), % at 7 µM;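 active = response, share of CD8 T cells binding vesicles, and their 90th percentile fluorescence all below set limits, cut at about 80% in these data, passing the limit was not always enough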;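 also: values below 100% mean blocked vesicle binding to the CD8+ T cells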
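incubation = binding step 1.5 h, 37 °C, antibody labelling 20 min, ice | test system = 2C mouse CD8+ T cells | read-out basis = percent CD8+ FL2 mean versus row control | controls = Peptide-free naked vesicles (low) and QL9 vesicles with 0.7% DMSO vehicle (high) | detection = flow cytometry of vesicle-bound cells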
Fh CTSL1 inh: blocks F. hepatica cathepsin L1 in PFM18AAP counter-screen | recombinant F. hepatica cathepsin L1, Z-Leu-Arg-MCA fluorescence | inhibition, % at 5.96 µM | 300,000 tested, 0.49% active | AID 1906;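 active = inhibition above the mean of all tested compounds plus 3 SD, set per screening campaign, cut at about 17% in these data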;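 also: 0% = plate median of test compound wells and 100% = 1 µM Z-Phe-Ala-diazomethylketone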
The depositor's hits bear a star; i = inactive; · = no result given.

SMILES	IMP-1 inh	pCIP destab	UBC9 SUMO inh	VIM-2 inhibitor	T cell HTS	Fh CTSL1 inh
O=C1N=c2ccc(Br)cc2=C1c1sc(=S)n(NS(=O)(=O)c2ccccc2)c1O	-3	12	16	-1	394	28*
CC(C)CC(NC(=O)C1CCC(=O)N1)C(=O)NC(CC(C)C)C(=O)N1CCCC1C(N)=O (stereo not given)	-3	4	-8	-2	161	17*
O=C(NC1CCCC1)c1cnn2c(C(F)(F)F)cc(-c3ccco3)nc12	-2	-5	9	17*	683	1
CSCCC(NC(=O)/C(=C/c1ccco1)NC(=O)c1ccco1)C(=O)O (stereo not given)	·	·	·	·	136	2
CCOCCn1c(=O)c2c(nc3n2CC(C)CN3CCc2ccccc2)n(C)c1=O (stereo not given)	-1	-10	4	2	535	3
O=C(NN1C(=O)CSC1=S)C(=O)NN1C(=O)CSC1=S	18*	-14	96*	4	321	4
Cc1cc(N2CCCCCC2)nc2ccccc12	-2	-16	32	-3	220	20*
NN1C(=O)/C(=C\c2ccco2)SC1=S	-2	-14	91	-4	594	2
Cc1ccc(N2CC(C)Cn3c2nc2c3c(=O)[nH]c(=O)n2C)cc1C (stereo not given)	-2	-9	3	8.7*	i	-6
C=CCn1c(SCC(C)=O)nc2scc(-c3ccco3)c2c1=O	16*	4	22	4	476	23*
O=C(NCC(c1ccco1)N1CCCC1)c1ccccc1Sc1ccc(C(F)(F)F)cc1[N+](=O)[O-] (stereo not given)	·	·	·	·	575	20*
C/C(=N\Nc1nc(N)cc(Cl)n1)c1cccc([N+](=O)[O-])c1	1	-12	2	-4	223	1
Cn1c2ccccc2c(=O)c2cc(C#Cc3ccsc3)ccc21	-2	13	-1	-1	508	-5
CCOc1ccccc1NC(=O)c1cccc(NC(=O)CC(c2ccccc2)c2ccccc2)c1	-2	-16	10	-2	468	18*
CC(=NCCCn1ccnc1)C1=C(O)c2ccccc2C1=O	-4	5	23	12*	27	1
Cc1[nH]c2ccccc2c1-c1nc2ccccc2[nH]c1=O	-3	-7	0	0	558	1
CCOC(=O)c1c(C)oc(/N=C/c2ccccc2O)c1C#N	-3	21	-32	-4	312	17*
O=C(c1ccco1)[C@@H]1[C@@H]2C(=O)N(c3ccccc3)C(=O)[C@@H]2C2c3ccccc3C=CN21 (stereo not given in full)	-1	-10	35	-2	305	28*
O=C(Nc1nnc(S(=O)(=O)N2CCCCCC2)s1)c1ccccc1Br	-2	-4	20	0	242	5
O=C(CCCN1C(=O)/C(=C/c2cccc(Br)c2)SC1=S)N1CCOCC1	-3	3	3	-2	441	-3
C(=N\N1CCN(Cc2ccccc2)CC1)/c1ccc(-c2ccccc2)cc1	-2	6	8	-1	432	17*
O=C(CNC(=O)c1ccc(Oc2ccccc2)cc1)OC1CCCCC1=O (stereo not given)	-3	0	-9	-4	341	19*
CCCCNc1cc(Cl)nc(N)n1	-1	-11	12	0	48	0
CCOC(=O)CNS(=O)(=O)c1cc(-c2n[nH]c(=O)c3ccccc23)ccc1C	-1	-5	-14	2	·	·
O=C(c1ccccc1F)N1CCc2ccccc21	-1	5	1	-2	0.0*	0
SMILES	IMP-1 inh	pCIP destab	UBC9 SUMO inh	VIM-2 inhibitor	T cell HTS	Fh CTSL1 inh
Nn1cnnc1N/N=C\c1ccc(-c2ccccc2[N+](=O)[O-])o1	-2	9	98*	-3	·	·
Cc1ccc(Nc2cc(C)nn2-c2nc(C)cc(=O)[nH]2)cc1	-3	-6	-259	2	343	5
Cc1ccc(S(=O)(=O)CC(=O)c2ccc3c(c2)OCCO3)cc1	-3	-15	3	-1	820	-1
O=C1/C(=C/c2ccco2)SC(=S)N1c1cccnc1	2	-2	84*	0	·	·
COc1cnc(-c2ccccn2)nc1Oc1ccccc1	-3	6	20	5	354	-1
Clc1ccc2c(N/N=C/c3cccnc3)ccnc2c1	1	14	3	11*	218	8
CCC1CCCCN1CCCNC(=O)C1CC(=O)N(CCc2ccccc2)C1 (stereo not given)	-3	-5	10	-2	462	28*
C/C(=N\Nc1cc(C(F)(F)F)ccc1Cl)c1ccncc1	-2	13	-6	7	177	1
CCOc1ccc(C2C=C(c3ccccc3)Nc3ncnn32)cc1 (stereo not given)	-3	-6	52*	-5	293	1
CC(C)CNC1=C(C(=S)Nc2ccccc2)C(=O)CC(C)(C)C1	-5	-10	-15	-3	144	-3
COc1cc2ccccc2cc1C(=O)Nc1sc2c(c1C(N)=O)CCN(C(C)C)C2	7.1*	-25	9	3	289	3
Cc1ccc(-n2nnnc2CSc2nnc(-c3ccc(O)cc3)o2)cc1	-3	-4	6	0	171	6
O=C(COC(=O)c1cc([N+](=O)[O-])ccc1N1CCOCC1)Nc1c(Cl)cccc1C(F)(F)F	-2	-12	8	0	474	3
Cc1cc(C)n2c(Br)c(CSc3nc4ccccc4o3)nc2n1	2	-5	20	9.9*	408	0
COCCCn1c(=N)c(C(N)=S)cc2c(=O)n3cccc(C)c3nc21	·	·	·	·	139	5
O=C(N/N=C/c1ccc(OCc2ccccc2)cc1)c1ccco1	-2	10	12	-4	515	22*
CC(C)n1nccc1NC(=O)Nc1ccccc1	9.1*	-13	25	0	236	7
CC1CCCCN1C(=O)C1CCCCN1S(=O)(=O)c1cccc([N+](=O)[O-])c1 (stereo not given)	-3	-15	9	0	50	-4
CNc1ccc(Br)cc(C(=O)/C=C/c2cccc(OC)c2)c1=O	10*	-12	32	1	379	-1
Cc1ccc(C(=O)NCC(=O)OC2CCCCC2=O)cc1C (stereo not given)	·	·	·	·	286	·

Screening results (PubChem)
